Series [1] is described as follows: Metabolic stability in mouse liver microsomes assessed as compound remaining at 0.5 uM incubated for 10 mins in presence of NADPH by UV absorbance based assay. Format: ADME, Microsome. As to conditions: read-out: Stability. (Microsomes from liver hold many membrane-bound enzymes, among them those of drug oxidation.)
For a further series, the system named is CT26. The series can be described thus: Antitumor activity against syngeneic mouse CT26 cells implanted in Balb/cAnNHsd mouse assessed as complete tumor regression with no relapse at 2.5 mg/kg, ip administered once a week for 4 weeks in presence of aPD1 antibody and measured twice weekly by digital caliper analysis. Type of series: functional, organism-based. An outline of the steps: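 Syngeneic CT-26 tumors in mice. The TLR7 agonist was given at 0.5 or 2.5 mg/kg weekly for 4 doses (QWx4). It was combined with anti-PD1 antibody at 10 mg/kg IP, every 4 days for 7 doses (Q4Dx7). Tumor growth was followed, including 27 days after compound dosing stopped.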

Calls of active or inactive are those of the source. The calls are words filed in the database; no cut-off is given here.

With `CCC[C@@H](CCO)Nc1nc(N)nc2cnn(Cc3ncc(C4CCN(C5CCOCC5)CC4)cc3OC)c12`, the remaining at 10 min, 0.5 µM in series [1] was determined as 100%. In the series with CT26, the result was Active.

(Values after ChEMBL document CHEMBL5357082, “Identification and Optimization of Small Molecule Pyrazolopyrimidine TLR7 Agonists for Applications in Immuno-oncology” (ACS Med Chem Lett, 2024).)
